# According to ChEMBL document CHEMBL4732101, “Novel quinolone-based potent and selective HDAC6 inhibitors: Synthesis, molecular modeling studies and biological investigation” (Eur J Med Chem, 2021):
# Calls of active or inactive are those of the source. No cut-off for these calls is given here.
# Experiments:
# HCT-116 [1] = assay: Cytotoxicity against human HCT-116 cells assessed as reduction in cell proliferation at 25 uM measured after 48 hrs by MTT assay relative to control; format: functional; design: scale not given: the % may be the effect or the level left; conditions: time 12 hrs, in the assay text read “after 12 hrs” for “after 48 hrs”
# Procedure, shortened: (§1)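 HCT-116 cells grown in DMEM with 10% FBS, 2 mM L-glutamine and antibiotics. 2.5×10^4 cells/well treated in triplicate at 50, 25, 10, 5 and 1 µM for 12, 24 or 48 h. Then MTT 0.5 mg/ml for 3 h, supernatant removed, formazan dissolved in isopropanol, absorbance read at 570 nm. IC50 derived from the concentration series.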
# [2] = Cytotoxicity against human PBMC cells assessed as reduction in cell viability at 45 uM measured after 24 to 48 hrs by GUAVA easyCyte cytometric method; format: cell-based; conditions: time 24-48 hrs
# Procedure, shortened: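 PBMCs seeded at 1.5 x10^6/mL in complete medium and exposed to 15, 45 or 90 µM test compound, or DMSO vehicle, for 24 h and 48 h. Percentage of viable cells determined by flow cytometry with ViaCount reagent.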
# HCT-116 [3] = assay: Cytotoxicity against human HCT-116 cells assessed as reduction in cell viability measured after 12 hrs by MTT assay; format: functional, cell-based; conditions: HCT-116, 12 h; procedure, shortened: as §1
# U-937 [4] = assay: Cytotoxicity against human U-937 cells assessed as reduction in cell viability measured after 48 hrs by MTT assay; format: functional, cell-based; conditions: U-937, 48 h
# Procedure, shortened: (§2)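 U937 cells grown in RPMI-1640 with 10% FBS, 2 mM L-glutamine and penicillin-streptomycin. 2.5×10^4 cells/well treated in triplicate at 50, 25, 10, 5 and 1 µM for 12, 24 or 48 h. MTT 0.5 mg/ml added for 3 h, plate centrifuged 5 min at 1200 rpm, crystals dissolved in isopropanol, A570 read. IC50 derived from the concentration series.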
# [5] = Inhibition of HDAC1/2/3/8 in human U-937 cells assessed as increase in H3K9/14 acetylation at 10 uM measured after 12 to 24 hrs by Western blot analysis; format: cell-based; conditions: u-937, 10 µM, time 12-24 hrs
# Procedure, shortened: (§3)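 HCT-116 or U937 cells treated at 10 µM for 12 and 24 h. […] Western blot used 40 µg total protein or 5 µg acid-extracted histone. Blots probed for cleaved PARP, acetylated tubulin, H3K9/14ac and Hsp90(AcLys294), normalized to GAPDH or H4. Compared with control cells by one-way ANOVA and Dunnett's test.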
# HCT-116 [6] = assay: Induction of apoptosis in human HCT-116 cells assessed as increase in PARP cleavage at 10 uM measured after 24 hrs by Western blot analysis; format: functional, cell-based; procedure, shortened: as §3
# [7] = target: T1, Protein deacetylase HDAC6 (Homo sapiens) (UniProt Q9UBN7); assay: Inhibition of HDAC6 in human HCT-116 cells assessed as increase in alpha-tubulin acetylation at 10 uM measured after 12 to 24 hrs by Western blot analysis relative to control; format: cell-based; conditions: time 12-24 hrs; procedure, shortened: as §3
# T1 sequence (whole entry): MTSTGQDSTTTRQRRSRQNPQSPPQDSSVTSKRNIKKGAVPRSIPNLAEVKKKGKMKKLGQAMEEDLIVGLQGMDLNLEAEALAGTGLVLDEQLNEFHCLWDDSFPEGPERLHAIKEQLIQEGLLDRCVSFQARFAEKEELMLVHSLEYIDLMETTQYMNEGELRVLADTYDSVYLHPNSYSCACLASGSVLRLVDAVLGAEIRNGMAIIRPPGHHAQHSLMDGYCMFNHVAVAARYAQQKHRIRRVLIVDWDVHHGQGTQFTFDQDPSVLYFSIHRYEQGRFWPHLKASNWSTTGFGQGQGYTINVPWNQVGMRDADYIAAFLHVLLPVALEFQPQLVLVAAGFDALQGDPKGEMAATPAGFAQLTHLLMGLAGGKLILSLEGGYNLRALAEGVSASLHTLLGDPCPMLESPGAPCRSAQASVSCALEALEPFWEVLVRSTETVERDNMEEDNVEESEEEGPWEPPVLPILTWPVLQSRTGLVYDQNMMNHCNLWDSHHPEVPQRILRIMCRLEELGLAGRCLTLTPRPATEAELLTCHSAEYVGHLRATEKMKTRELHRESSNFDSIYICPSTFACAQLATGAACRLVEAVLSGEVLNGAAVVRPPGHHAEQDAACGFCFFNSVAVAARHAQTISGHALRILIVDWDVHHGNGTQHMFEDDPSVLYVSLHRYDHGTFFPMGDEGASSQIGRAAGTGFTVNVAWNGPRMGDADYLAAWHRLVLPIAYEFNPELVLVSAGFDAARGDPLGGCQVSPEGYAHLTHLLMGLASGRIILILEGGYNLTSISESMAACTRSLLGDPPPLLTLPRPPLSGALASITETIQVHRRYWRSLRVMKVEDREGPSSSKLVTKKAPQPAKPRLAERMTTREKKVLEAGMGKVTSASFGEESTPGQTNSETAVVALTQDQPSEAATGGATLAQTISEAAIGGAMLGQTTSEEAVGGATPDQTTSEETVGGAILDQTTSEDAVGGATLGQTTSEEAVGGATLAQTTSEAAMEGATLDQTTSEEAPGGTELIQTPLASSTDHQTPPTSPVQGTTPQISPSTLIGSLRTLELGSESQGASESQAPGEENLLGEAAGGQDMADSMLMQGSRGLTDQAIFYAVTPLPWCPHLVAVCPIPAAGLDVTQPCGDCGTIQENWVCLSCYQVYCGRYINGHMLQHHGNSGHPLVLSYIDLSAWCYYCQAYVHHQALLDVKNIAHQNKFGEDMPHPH
# [8] = target: T1, Protein deacetylase HDAC6 (Homo sapiens); assay: Inhibition of HDAC6 in human U-937 cells assessed as increase in alpha-tubulin acetylation at 10 uM measured after 12 to 24 hrs by Western blot analysis relative to control; format: cell-based; conditions: time 12-24 hrs; procedure, shortened: as §3
# HCT-116 [9] = assay: Cytotoxicity against human HCT-116 cells assessed as reduction in cell viability measured after 48 hrs by MTT assay; format: functional, cell-based; conditions: HCT-116, 48 h; procedure, shortened: as §1
# [10] = Inhibition of HDAC1/2/3/8 in human HCT-116 cells assessed as increase in H3K9/14 acetylation at 10 uM measured after 12 to 24 hrs by Western blot analysis relative to control; format: cell-based; conditions: hct-116, 10 µM, time 12-24 hrs; procedure, shortened: as §3
# HCT-116 [11] = assay: Cytotoxicity against human HCT-116 cells assessed as reduction in cell proliferation at 10 uM measured after 48 hrs by MTT assay relative to control; format: functional; design: scale not given: the % may be the effect or the level left; procedure, shortened: as §1
# Histone deacetylase 8 = target: T2, Histone deacetylase 8 (Homo sapiens, UniProt Q9BY41); assay: Inhibition of recombinant human HDAC8 using Fluor-de-Lys as substrate measured after 1 hr by fluorescence assay
# T2 sequence (Q9BY41 whole entry): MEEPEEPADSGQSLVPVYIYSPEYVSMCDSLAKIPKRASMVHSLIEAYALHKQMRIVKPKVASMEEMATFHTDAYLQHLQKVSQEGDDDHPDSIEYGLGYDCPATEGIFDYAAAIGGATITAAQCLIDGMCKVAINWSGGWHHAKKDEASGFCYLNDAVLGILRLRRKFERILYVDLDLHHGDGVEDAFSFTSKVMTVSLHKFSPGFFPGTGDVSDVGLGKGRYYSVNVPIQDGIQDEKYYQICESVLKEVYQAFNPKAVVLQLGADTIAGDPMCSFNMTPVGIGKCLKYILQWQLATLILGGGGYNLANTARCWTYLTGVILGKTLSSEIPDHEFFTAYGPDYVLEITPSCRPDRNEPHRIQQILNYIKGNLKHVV
# HCT-116 [12] = assay: Cytotoxicity against human HCT-116 cells assessed as reduction in cell viability measured after 24 hrs by MTT assay; format: functional, cell-based; conditions: HCT-116, 24 h; procedure, shortened: as §1
# U-937 [13] = assay: Cytotoxicity against human U-937 cells assessed as reduction in cell proliferation at 50 uM measured after 48 hrs by MTT assay relative to control; format: functional; design: scale not given: the % may be the effect or the level left; procedure, shortened: as §2
# U-937 [14] = assay: Induction of apoptosis in human U-937 cells assessed as increase in PARP cleavage at 10 uM measured after 24 hrs by Western blot analysis; format: functional, cell-based; procedure, shortened: as §3
# [15] = target: T1, Protein deacetylase HDAC6 (Homo sapiens); assay: Inhibition of HDAC6 in human U-937 cells assessed as increase in Hsp90(AcLys294) acetylation at 10 uM measured after 12 to 24 hrs by Western blot analysis; format: cell-based; conditions: time 12-24 hrs; procedure, shortened: as §3
# HCT-116 [16] = assay: Cytotoxicity against human HCT-116 cells assessed as reduction in cell proliferation at 10 uM measured after 24 hrs by MTT assay relative to control; format: functional; design: scale not given: the % may be the effect or the level left; procedure, shortened: as §1
# [17] = target: T1, Protein deacetylase HDAC6 (Homo sapiens); assay: Inhibition of HDAC6 in human HCT-116 cells assessed as increase in Hsp90(AcLys294) acetylation at 10 uM measured after 12 to 24 hrs by Western blot analysis; format: cell-based; conditions: time 12-24 hrs; procedure, shortened: as §3
compound,measurement,setting,value
CCN(CC)Cc1ccc(Cn2c(=O)c(OCc3ccc(C(=O)NO)cc3)c(-c3ccccc3)c3ccccc32)cc1,Activity,HCT-116 [1],80%
same,Activity,[2],Toxic
same,IC50,HCT-116 [3],13.5 µM
same,IC50,U-937 [4],40.6 µM
same,inhibition (INH),[5],Active
same,Activity,HCT-116 [6],Active
same,fold change (FC),[7],> 9
same,fold change (FC),[8],> 9
same,IC50,HCT-116 [9],3.6 µM
same,fold change (FC),[10],2
same,Activity,HCT-116 [11],90%
same,IC50,Histone deacetylase 8,0.55 µM
same,Kapp,"Histone deacetylase 8; human, 1 h",0.36 µM
same,IC50,HCT-116 [12],11.6 µM
same,Activity,U-937 [13],60%
same,Activity,U-937 [14],Active
same,inhibition,[15],inactive
same,Activity,HCT-116 [16],50%
same,inhibition,[17],Active
